Compound activity (PubChem BioAssay)
MrgX1 antagonist = antagonists of human MrgX1 receptor; Q96LB2; MRGX1-HEK293 calcium flux, Fluo-4, BAM8-22 antagonism; stronger effect = lower value; B-score at 10 µM; actives 1.3% (n = 310,000);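 active means calcium-response B-score plate-corrected more than 3 library SD below zero, starting fluorescence within 5 deviations, no agonist response on first addition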;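 further: peak minus trough fluorescence over baseline after final BAM8-22 challenge near maximal dose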
Target sequence (Q96LB2 whole entry, looked up): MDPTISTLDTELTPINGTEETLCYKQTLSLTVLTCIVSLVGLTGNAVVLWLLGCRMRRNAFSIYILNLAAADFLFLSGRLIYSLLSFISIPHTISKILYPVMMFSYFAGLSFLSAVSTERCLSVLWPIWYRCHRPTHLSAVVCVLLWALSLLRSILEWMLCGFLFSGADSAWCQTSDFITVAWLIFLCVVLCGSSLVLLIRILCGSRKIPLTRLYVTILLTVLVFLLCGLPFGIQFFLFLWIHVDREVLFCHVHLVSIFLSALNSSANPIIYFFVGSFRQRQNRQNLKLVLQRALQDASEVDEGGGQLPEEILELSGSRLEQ
MrgX1 ag = human MrgX1 receptor agonism, primary screen | MrgX1-HEK293 cells, Fluo-4 calcium fluorescence, agonist mode; stronger effect = higher value | B-score at 10 µM | actives 0.44% (n = 310,000) | AID 588627;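 active means calcium response B-score plate-corrected fluorescence ratio at least 3 library SD, with starting fluorescence B-score inside 5 SD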
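System – MrgX1-expressing HEK293 cells · Incubation – cells plated overnight, dye loaded 0.5 h 37 °C, 0.5 h room temperature · Technique – kinetic Fluo-4 NW fluorescence of intracellular calcium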
RGS4 block = human RGS4 inhibition | HEK293 M3R/RGS4 inducible, Fluo-4 calcium flux; stronger effect = higher value; triggered by carbachol at its EC20 | B-score at 10 µM | actives 0.45% (n = 310,000) | AID 463165;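 active means B-score, a plate-corrected calcium signal, over three deviations above library mean, with baseline fluorescence within five deviations of library mean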;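 further: RGS4 expression induced by doxycycline in cells with stable M3 receptor; B-score is computed from the integrated fluorescence ratio over baseline after carbachol; higher B-score means a larger calcium signal and so more RGS4 inhibition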
Target sequence (P49798 whole entry, looked up): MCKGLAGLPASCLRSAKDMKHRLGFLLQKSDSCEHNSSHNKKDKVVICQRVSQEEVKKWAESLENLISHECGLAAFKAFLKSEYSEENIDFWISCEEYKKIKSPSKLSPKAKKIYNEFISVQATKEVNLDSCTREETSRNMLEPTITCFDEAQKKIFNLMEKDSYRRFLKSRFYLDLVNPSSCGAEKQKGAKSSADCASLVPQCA
MrgX1 allo act = allosterically activates human MrgX1 receptor signaling | actives 0.63% (n = 310,000) | MrgX1-HEK293, Fluo-4 calcium flux, FDSS; stronger effect = higher value | AID 588675 | B-score at 10 µM;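 active means plate-corrected calcium response at least 3 library SD above typical, normal starting fluorescence, not activating the receptor alone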;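 further: compound read alongside a low EC10 to EC30 dose of BAM8-22 agonist; peak minus trough fluorescence over baseline measured at the second addition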
RGS4 pot = potentiators or activators of RGS4; AID 463111; actives 0.92% (n = 310,000); HEK293 M3R/inducible RGS4, carbachol calcium flux Fluo4; stronger effect = lower value; B-score at 10 µM;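 active means B-score of the integrated calcium signal more than 4 SD below the library mean, with starting fluorescence not abnormally high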;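 further: negative B-score means reduced calcium response which marks RGS4 activation or potentiation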
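Also added: carbachol at ECmax as muscarinic agonist stimulus; Assay system: HEK293 cells with stable M3R and inducible RGS4; Timing: overnight RGS4 induction, 30 min dye load 37 °C, 20 min compound RT; Measured by: Fluo4-AM (2 µM) calcium-flux fluorescence, kinetic read.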
MrgX1 antag conf = human MrgX1 receptor antagonism, re-confirmation screen; shares compounds with MrgX1 antagonist; MrgX1-HEK293, BAM8-22 calcium flux, Fluo-4; stronger effect = lower value; remaining BAM8-22 calcium response % of control (stronger effect = lower value), % at 10 µM; actives 19% (n = 2,300);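 active means remaining agonist calcium response no higher than 100% minus 3 SD of agonist-only control wells, with starting fluorescence near control levels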;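 further: agonist BAM8-22 given at a near maximal EC90 to ECmax level; peak minus minimum fluorescence divided by baseline after agonist addition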
HEK293 Ca flux = activity in parental HEK293 cells lacking MrgX1. AID 624111. fluorescence ratio F(max-min)/F0 at 10 µM. shares compounds with MrgX1 antagonist. Fluo-4 calcium fluorescence, FDSS. actives 2% (n = 4,000);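 active means duplicate-averaged calcium fluorescence ratio at least three times the standard deviation of buffer wells, a nonspecific response in parental cells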
HEK293 Ca counter = activity in parental HEK293 cells without MrgX1; shares compounds with MrgX1 antagonist; parental HEK293 calcium flux, Fluo-4 fluorescence ratio; stronger effect = higher value; fluorescence ratio F(max-min)/F0 at 10 µM; actives 0.4% (n = 4,000);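 active means calcium fluorescence ratio, averaged over duplicates, at least 3 SD of the buffer-well ratio, meaning a nonspecific response in receptor-free cells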;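 further: untransfected parental HEK293 lacking MrgX1 used as counterscreen for MrgX1 allosteric activators; fluorescence change taken during the second addition on a kinetic imager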
HEK293 Ca cntr2 = activity in parental HEK293 cells lacking MrgX1 receptor | shares compounds with MrgX1 antagonist | Fluo-4 calcium fluorescence (FDSS); stronger effect = higher value | fluorescence ratio F(max-min)/F0 at 10 µM | actives 8.7% (n = 4,000);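 active means calcium fluorescence ratio at least three times the spread of buffer wells, meaning a non-specific response in parental cells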
Numbers stand for hits. Most compounds without a hit are left out; they make up all but 3.5% or so of the library.

Screening COc1cccc(NS(=O)(=O)c2c(C)cc(C)cc2C)c1 returned MrgX1 antagonist -5.16, MrgX1 ag inactive, RGS4 block inactive, MrgX1 allo act inactive, RGS4 pot inactive, MrgX1 antag conf inactive, HEK293 Ca flux inactive, HEK293 Ca counter inactive and HEK293 Ca cntr2 inactive.
CCOc1cc(C(=O)NCc2ccccc2)ccc1OCC(=O)N1CCOCC1 was read as MrgX1 antagonist inactive, MrgX1 ag inactive, RGS4 block inactive, MrgX1 allo act inactive and RGS4 pot inactive.
`COc1cccc(NC(=O)CNC(=O)c2ccc(C)cc2)c1` gave MrgX1 antagonist -9.1, MrgX1 ag inactive, RGS4 block inactive, MrgX1 allo act inactive, RGS4 pot inactive, MrgX1 antag conf inactive, HEK293 Ca flux inactive, HEK293 Ca counter inactive and HEK293 Ca cntr2 inactive.
`CC(=O)c1ccc(OCCCC(=O)NCCc2ccc(C(F)(F)F)cc2)cc1` gave MrgX1 antagonist inactive, MrgX1 ag inactive, RGS4 block inactive, MrgX1 allo act inactive and RGS4 pot inactive.
For COc1ccc(NC(=O)C(NS(=O)(=O)c2cccs2)C(C)C)cc1Cl (stereo not given) the results were MrgX1 antagonist inactive, MrgX1 ag inactive, RGS4 block inactive, MrgX1 allo act inactive and RGS4 pot inactive.
`Cc1cccc(N(C)S(=O)(=O)c2cccc3nsnc23)c1` gave MrgX1 antagonist -5, MrgX1 ag inactive, RGS4 block inactive, MrgX1 allo act inactive, RGS4 pot inactive, MrgX1 antag conf inactive, HEK293 Ca flux inactive, HEK293 Ca counter inactive and HEK293 Ca cntr2 inactive.
COc1ccc(CNc2nc(-c3ccccc3)nn2C(=O)c2cccs2)cc1 was read as MrgX1 antagonist -4.9, MrgX1 ag inactive, RGS4 block inactive, MrgX1 allo act inactive, RGS4 pot inactive, MrgX1 antag conf inactive, HEK293 Ca flux inactive, HEK293 Ca counter inactive and HEK293 Ca cntr2 55.
CC1(C)Cc2cccc(Oc3cc(NN4CCCCC4)c([N+](=O)[O-])cc3[N+](=O)[O-])c2O1 was read as MrgX1 antagonist inactive, MrgX1 ag inactive, RGS4 block inactive, MrgX1 allo act inactive and RGS4 pot inactive.
O=C(NCCNCc1cccs1)c1ccccc1F was read as MrgX1 antagonist inactive, MrgX1 ag inactive, RGS4 block inactive, MrgX1 allo act inactive and RGS4 pot inactive.
CN1CCc2c(sc3nc(SCC(N)=O)n(-c4ccccc4)c(=O)c23)C1 was read as MrgX1 antagonist inactive, MrgX1 ag inactive, RGS4 block inactive, MrgX1 allo act inactive and RGS4 pot inactive.
O=C(CSc1nc2scc(-c3ccccc3)c2c(=O)[nH]1)N1CCOCC1 was read as MrgX1 antagonist -9.1, MrgX1 ag inactive, RGS4 block inactive, MrgX1 allo act inactive, RGS4 pot inactive, MrgX1 antag conf inactive, HEK293 Ca flux inactive, HEK293 Ca counter inactive and HEK293 Ca cntr2 inactive.
COc1ccc(Cc2nc3ccc(C(=O)NCC(C)(C)OC)cc3o2)cc1 was read as MrgX1 antagonist -6.3, MrgX1 ag inactive, RGS4 block inactive, MrgX1 allo act inactive, RGS4 pot inactive, MrgX1 antag conf inactive, HEK293 Ca flux inactive, HEK293 Ca counter inactive and HEK293 Ca cntr2 inactive.
Cc1cc(S(=O)(=O)N2CCOCC2)ccc1OCC(=O)NCCN1CCOCC1 was read as MrgX1 antagonist inactive, MrgX1 ag inactive, RGS4 block inactive, MrgX1 allo act inactive and RGS4 pot inactive.
For O=[N+]([O-])c1ccc(OCC(O)CN(C2CCCCC2)C2CCCCC2)cc1 (stereo not given) the results were MrgX1 antagonist inactive, MrgX1 ag inactive, RGS4 block inactive, MrgX1 allo act inactive and RGS4 pot inactive.
`CC(=O)OCCNc1cc(SCc2ccco2)c2nonc2c1[N+](=O)[O-]` gave MrgX1 antagonist inactive, MrgX1 ag inactive, RGS4 block inactive, MrgX1 allo act inactive and RGS4 pot inactive.
`COc1ccccc1/C=C/C=N/n1c(-c2n[nH]c3c2CCC3)n[nH]c1=S` gave MrgX1 antagonist inactive, MrgX1 ag inactive, RGS4 block inactive, MrgX1 allo act inactive and RGS4 pot inactive.
For COc1ccc(-n2nnnc2SCC(=O)c2cccc(OC)c2)cc1 the results were MrgX1 antagonist -4.6, MrgX1 ag inactive, RGS4 block inactive, MrgX1 allo act inactive, RGS4 pot inactive, MrgX1 antag conf inactive, HEK293 Ca flux inactive, HEK293 Ca counter inactive and HEK293 Ca cntr2 inactive.
For CCCc1ccc(OCc2ccc(C(=O)O)o2)c(OC)c1 the results were MrgX1 antagonist inactive, MrgX1 ag inactive, RGS4 block inactive, MrgX1 allo act inactive and RGS4 pot inactive.
For O=C(CN1C(=O)NC2(CCCCC2)C1=O)N1CCN(S(=O)(=O)c2ccccc2)CC1 the results were MrgX1 antagonist -5.48, MrgX1 ag inactive, RGS4 block inactive, MrgX1 allo act inactive, RGS4 pot inactive, MrgX1 antag conf inactive, HEK293 Ca flux inactive, HEK293 Ca counter inactive and HEK293 Ca cntr2 inactive.
CCN(CC)c1ccc(/C=C/c2cc(-c3ccccc3)c3ccccc3n2)cc1 was read as MrgX1 antagonist -15, MrgX1 ag inactive, RGS4 block inactive, MrgX1 allo act inactive, RGS4 pot inactive, MrgX1 antag conf inactive, HEK293 Ca flux 0.065, HEK293 Ca counter inactive and HEK293 Ca cntr2 inactive.
COc1ccc(OC)c(CCNC(=O)Cn2nc(C)c3c(C)n(-c4ccccc4)nc3c2=O)c1 was read as MrgX1 antagonist inactive, MrgX1 ag inactive, RGS4 block inactive, MrgX1 allo act inactive and RGS4 pot inactive.
For c1coc(-c2nc(-c3ccco3)c(-c3ccco3)nc2-c2ccco2)c1 the results were MrgX1 antagonist inactive, MrgX1 ag inactive, RGS4 block inactive, MrgX1 allo act inactive and RGS4 pot inactive.
Screening OC(CC#CCN1CCOCC1)(c1ccccc1)c1ccccc1 returned MrgX1 antagonist inactive, MrgX1 ag inactive, RGS4 block inactive, MrgX1 allo act inactive and RGS4 pot inactive.
CN=c1nc(-c2ccccc2)n(-c2ccccc2)s1 was read as MrgX1 antagonist -4.9, MrgX1 ag inactive, MrgX1 allo act inactive, MrgX1 antag conf inactive, HEK293 Ca flux inactive, HEK293 Ca counter inactive and HEK293 Ca cntr2 inactive.
